Experimental data from ChEMBL document CHEMBL1132175, “Synthesis and in vivo evaluation of new contrast agents for cardiac MRI” (J Med Chem, 1999).
Converted amounts (≈) assume the structure as drawn.

Tests used:
[1] = Aqueous solubility of the compound; type: physicochemical; conditions: water; read-out: S
Summary of the method: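 Gd–ligand 1:1 complexes were made from GdCl3 in water at pH 7.0 over a series of nominal concentrations around the expected precipitation point. Experimental concentration was taken as ΔR1(observed)/ρ1. ρ1 came from one well-dissolved sample whose Gd was measured by ICP-OES.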

[2] = tested on: Mustela putorius furo; experiment: In vivo Myocardial MRI signal intensity (MRI IE)in ferrets induced by the compound at 50 umol/kg was measured at 0-10 min.; type: functional, Myocardium
Summary of the method: (§1)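 Ferrets received a bolus of 50 µmol/kg Gd complex. BAE and ABE were given as water-soluble pH 7 solutions; ABE used a 1.2-fold ligand excess and 10 mM Gd. BPE, BBE, BHE and BME were given in lecithin/cholesterol liposomes in 0.9% saline/20 mM HEPES pH 7.4. Myocardial signal was read on 1.5 T MRI (head coil) against an agarose phantom and compared with pre-agent control images. Imaging ran over 3 h.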

[3] = tested on: Mustela putorius furo; experiment: In vivo Myocardial MRI signal intensity (MRI IE)in ferrets induced by the compound at 50 umol/kg was measured at 180 min.; type: functional, Myocardium; summary of the method: as §1
[4] = tested on: Mustela putorius furo; experiment: In vivo Myocardial MRI signal intensity (MRI IE)in ferrets induced by the compound at 50 umol/kg was measured at 30-60 min.; type: functional, Myocardium; summary of the method: as §1
[5] = tested on: Mustela putorius furo; experiment: In vivo Myocardial MRI signal intensity (MRI IE)in ferrets induced by the compound at 50 umol/kg was measured at 180 min; type: functional, Myocardium; summary of the method: as §1

SMILES	solubility [1]	IE [2]	IE [3]	IE [4]	IE [5]
CCCCCC(=O)OCCN(CCN(CCOC(=O)CCCCC)CC(=O)N(CC(=O)O)CC(=O)O)CC(=O)N(CC(=O)O)CC(=O)O	0.5 mM (≈ 345 µg/mL)	32.3%	30.1%	41.7%	–
CCCC(=O)OCCN(CCN(CCOC(C)=O)CC(=O)N(CC(=O)O)CC(=O)O)CC(=O)N(CC(=O)O)CC(=O)O	25 mM (≈ 15200 µg/mL)	42.8%	38.5%	43.6%	–

Second part, led by results:

solubility [1]	SMILES	IE [2]	IE [3]	IE [4]	IE [5]
30 mM (≈ 17400 µg/mL)	CC(=O)OCCN(CCN(CCOC(C)=O)CC(=O)N(CC(=O)O)CC(=O)O)CC(=O)N(CC(=O)O)CC(=O)O	87.2%	–	10.1%	10.1%
0.015 mM (≈ 13.7 µg/mL)	CCCCCCCCCCCCCC(=O)OCCN(CCN(CCOC(=O)CCCCCCCCCCCCC)CC(=O)N(CC(=O)O)CC(=O)O)CC(=O)N(CC(=O)O)CC(=O)O	55.2%	65.2%	67.2%	–
5 mM (≈ 3170 µg/mL)	CCCC(=O)OCCN(CCN(CCOC(=O)CCC)CC(=O)N(CC(=O)O)CC(=O)O)CC(=O)N(CC(=O)O)CC(=O)O	53.1%	39.3%	52.1%	–
7 mM (≈ 4250 µg/mL)	CCC(=O)OCCN(CCN(CCOC(=O)CC)CC(=O)N(CC(=O)O)CC(=O)O)CC(=O)N(CC(=O)O)CC(=O)O	34.6%	47.2%	38.4%	–
